Results on twelve molecules are retold here after ChEMBL document CHEMBL1143122, “Novel analogs of D-e-MAPP and B13. Part 1: synthesis and evaluation as potential anticancer agents” (Bioorg Med Chem, 2008).

The pIC50 is the negative decadic logarithm of the IC50, by convention in mol/L. Low values mean a large IC50, high ones a small IC50.

For data set [1], the system named is MCF7. Description: Drug level in human MCF7 cells at 10 uM per 10^6 cells after 0.5 hrs. Type of data set: ADME, cell-based. The following applies: mcf7, 0.5 h. A digest of the protocol: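 MCF7 cells kept in RPMI 1640 with 10% fetal calf serum at 37 °C, 5% CO2, then treated with 10 μM analog. Intracellular analog measured over time by HPLC-MS in positive-ion MRM mode. Quantified against calibration curves made by spiking an artificial matrix with standards plus internal standard, using analyte/IS peak-area ratios and linear regression. Reported as pmol per 1×10^6 cells.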

In data set [2] the test system is MCF7. Description: Antiproliferative activity against human MCF7 cells after 48 hrs. Type of data set: functional, cell-based. The following applies: MCF7, 48 h.

pIC50: −log10 of the molar value.

`CCCCCCCCCCCCCC(=O)N[C@H](CO)[C@H](O)c1ccc(NC(=O)CCCCC[n+]2ccccc2)cc1.[Br-]` returned a Drug uptake with MCF7 [1] of 800 pmol. Moreover, in the data set on MCF7 [2], the pIC50 is 4.70.
Regarding `CCCCCCCCCCCCCC(=O)N(C)[C@H](C)[C@@H](O)c1ccccc1`, the pIC50 in the data set with MCF7 [2] is less than 5.00.
Regarding `CCCCCCCCCCCCNC(=O)N[C@@H](CO)[C@@H](O)c1ccc([N+](=O)[O-])cc1`, the pIC50 with MCF7 [2] is less than 5.00.
On to `CCCCCCCCCCCCCC(=O)N(C)[C@H](C)[C@H](O)c1ccccc1`, for which the pIC50 in the data set with MCF7 [2] is less than 5.00.
On to `CCCCCCCCCCCCCC(=O)N(C)[C@@H](C)[C@H](O)c1ccccc1`, for which the negative logarithm of the IC50 (pIC50) with MCF7 [2] was less than 5.00.
For `CCCCCCCCCCCCNC(=O)N[C@H](C)[C@@H](O)c1ccccc1`, the pIC50 in the data set on MCF7 [2] was less than 5.00.
Same read-out and setting: to `CCCCCCCCCCCCCC(=O)N(C)[C@@H](C)[C@@H](O)c1ccccc1` belongs less than 5.00; to `CCCCCCCCCCCCNC(=O)N[C@@H](C)[C@H](O)c1ccccc1`, less than 5.00.
In the case of `CCCCCCCCCCCCN[C@H](C)[C@@H](O)c1ccccc1`, in the data set with MCF7 [2], the negative logarithm of the IC50 (pIC50) is 5.05.
Regarding `CCCCCCCCCCCCNC(=O)N[C@H](CO)[C@H](O)c1ccc([N+](=O)[O-])cc1`, in the data set with MCF7 [2], the pIC50 was less than 5.00.
The same measure, in the same setting: to `CCCCCCCCCCCCCC(=O)N[C@H](CO)[C@H](O)c1ccc([N+](=O)[O-])cc1` belongs 4.85; to `CCCCCCCCCCCCCC(=O)N[C@H](C)[C@@H](O)c1ccccc1`, 4.52.
